{
  "source": "ChEMBL document CHEMBL1811860",
  "about": "“Synthesis and inhibitory activity of sialic acid derivatives targeted at viral sialate-O-acetylesterases” (Eur J Med Chem, 2011)",
  "key": {"[1]": {"experiment": "Inhibition of recombinant influenza C virus C/Cal/78 GFP-tagged 9-SOAE expressed in Sf9 cells assessed as inhibition of hydrolysis of pNPA at 5 mM", "procedure,_shortened": "(§1)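 EGFP-fused haemagglutinin-esterase was made in serum-free Sf9 cultures via recombinant baculovirus and recovered from supernatant by ultracentrifugation (1.5 h, 4 °C). It was preincubated with sialoside for 30 min at room temperature. pNPA (10 µl of 100 mM acetonitrile stock) was added in PBS pH 7.4 to 1 ml, and A400 was followed. Read-out was % inhibition of pNPA hydrolysis.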"}, "[2]": {"experiment": "Inhibition of recombinant influenza C virus C/Cal/78 GFP-tagged 9-SOAE expressed in Sf9 cells assessed as inhibition of hydrolysis of pNPA at 2 mM", "procedure,_shortened": "as §1"}, "[3]": {"experiment": "Inhibition of recombinant influenza C virus C/Cal/78 GFP-tagged 9-SOAE expressed in Sf9 cells assessed as inhibition of Neu5,9Ac2 hydrolysis at 1 mM by fluorimetric HPLC analysis", "procedure,_shortened": "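Baculovirus/Sf9-expressed EGFP fusion (10 mU) was preincubated with 1 mM sialoside in PBS pH 7.4 for 30 min at room temperature. Free O-acetylated sialic acid or bovine submandibular mucin (10 µg) was then added and incubated at 37 °C for 20–240 min. Mucin samples were hydrolysed in 2 M propionic acid (80 °C, 2 h). Sialic acids were analysed by reverse-phase HPLC with fluorimetric detection.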"}, "[4]": {"experiment": "Inhibition of recombinant influenza C virus C/Cal/78 GFP-tagged 9-SOAE expressed in Sf9 cells assessed as inhibition of hydrolysis of pNPA at 0.5 mM", "procedure,_shortened": "as §1"}, "[5]": {"experiment": "Inhibition of Bovine coronavirus 9-SOAE expressed in Sf9 cells assessed as inhibition of hydrolysis of pNPA at 2 mM"}, "[6]": {"experiment": "Inhibition of Influenza C virus C/JJ/50 9-SOAE expressed in Sf9 cells assessed as inhibition of hydrolysis of pNPA at 1 mM"}, "[7]": {"experiment": "Inhibition of recombinant influenza C virus C/Cal/78 GFP-tagged 9-SOAE expressed in Sf9 cells assessed as inhibition of hydrolysis of pNPA at 1 mM", "procedure,_shortened": "as §1"}, "[8]": {"experiment": "Inhibition of Bovine coronavirus […] assessed as inhibition of hydrolysis of pNPA at 1 mM", "settings": "Sf9"}, "[9]": {"experiment": "Inhibition of Bovine coronavirus 9-SOAE expressed in Sf9 cells assessed as inhibition of hydrolysis of pNPA at 0.5 mM"}, "[10]": {"experiment": "Inhibition of MHV S 4-SOAE expressed in Sf9 cells assessed as inhibition of hydrolysis of pNPA at 0.1 mM", "settings": "Murine coronavirus"}, "[11]": {"experiment": "Inhibition of SDAV GFP-tagged 9-SOAE expressed in Sf9 cells assessed as inhibition of hydrolysis of pNPA at 5 mM", "settings": "Rat sialodacryoadenitis coronavirus", "procedure,_shortened": "as §1"}, "[12]": {"experiment": "Inhibition of MHV S 4-SOAE expressed in Sf9 cells assessed as inhibition of hydrolysis of pNPA at 1 mM", "settings": "Murine coronavirus"}, "[13]": {"experiment": "Inhibition of MHV S 4-SOAE expressed in Sf9 cells assessed as inhibition of hydrolysis of pNPA at 0.5 mM", "settings": "Murine coronavirus"}, "[14]": {"experiment": "Inhibition of SDAV GFP-tagged 9-SOAE expressed in Sf9 cells assessed as inhibition of hydrolysis of pNPA at 0.5 mM", "settings": "Rat sialodacryoadenitis coronavirus", "procedure,_shortened": "as §1"}, "[15]": {"experiment": "Inhibition of SDAV GFP-tagged 9-SOAE expressed in Sf9 cells assessed as inhibition of hydrolysis of pNPA at 0.1 mM", "settings": "Rat sialodacryoadenitis coronavirus", "procedure,_shortened": "as §1"}, "[16]": {"experiment": "Inhibition of SDAV GFP-tagged 9-SOAE expressed in Sf9 cells assessed as inhibition of hydrolysis of pNPA at 1 mM", "settings": "Rat sialodacryoadenitis coronavirus", "procedure,_shortened": "as §1"}, "[17]": {"experiment": "Inhibition of MHV S 4-SOAE expressed in Sf9 cells assessed as inhibition of hydrolysis of pNPA at 5 mM", "settings": "Murine coronavirus"}, "[18]": {"experiment": "Inhibition of influenza C virus 9-SOAE assessed as inhibition of hydrolysis of pNPA", "procedure,_shortened": "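Esterase came from whole virions purified by ultracentrifugation through a 20% sucrose cushion (1.5 h, 4 °C) and resuspended in PBS pH 7.4. Enzyme was preincubated with sialoside for 30 min at room temperature. pNPA (10 µl of 100 mM acetonitrile stock) was then added in PBS pH 7.4 to 1 ml, and A400 was monitored. Read-out was % inhibition of pNPA hydrolysis.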"}},
  "data": [
    {"compound": "C=CCO[C@]1(C(=O)O)C[C@H](O)[C@@H](NC(C)=O)[C@H]([C@H](O)[C@H](O)COC)O1", "values": [
      {"measurement": "inhibition", "setting": "[1]", "value": 85.8, "unit": "%"},
      {"measurement": "inhibition", "setting": "[2]", "value": 33, "unit": "%"},
      {"measurement": "inhibition", "setting": "[3]", "value": 10, "unit": "%"},
      {"measurement": "inhibition", "setting": "[4]", "value": 22.9, "unit": "%"},
      {"measurement": "inhibition", "setting": "[5]", "value": "< 0", "unit": "%"},
      {"measurement": "inhibition", "setting": "[6]", "value": 8.63, "unit": "%"},
      {"measurement": "inhibition", "setting": "[7]", "value": 22.4, "unit": "%"},
      {"measurement": "inhibition", "setting": "[8]", "value": 9, "unit": "%"},
      {"measurement": "inhibition", "setting": "[9]", "value": 2.86, "unit": "%"}
    ]},
    {"compound": "C=CCO[C@]1(C(=O)O)C[C@H](OC)[C@@H](NC(C)=O)[C@H]([C@H](O)[C@H](O)CO)O1", "values": [
      {"measurement": "inhibition", "setting": "[10]", "value": 4, "unit": "%"},
      {"measurement": "inhibition", "setting": "[11]", "value": 8.73, "unit": "%"},
      {"measurement": "inhibition", "setting": "[12]", "value": 8.31, "unit": "%"},
      {"measurement": "inhibition", "setting": "[13]", "value": 0, "unit": "%"},
      {"measurement": "inhibition", "setting": "[14]", "value": 2.56, "unit": "%"},
      {"measurement": "inhibition", "setting": "[15]", "value": 2.13, "unit": "%"},
      {"measurement": "inhibition", "setting": "[16]", "value": 0.51, "unit": "%"},
      {"measurement": "inhibition", "setting": "[17]", "value": 7.73, "unit": "%"}
    ]},
    {"compound": "((2S,4S,5R,6R)-5-acetamido-6-((1R,2R)-3-acetamido-1,2-dihydroxypropyl)-2-carboxy-4-hydroxytetrahydro-2H-pyran-2-ylthio)(methyl)mercury", "values": [
      {"measurement": "Ki", "setting": "[18]", "value": 4.2, "unit": "mM"}
    ]}
  ]
}
